# Test results as given in ChEMBL document CHEMBL1156706, “Structure-activity relationships of novel heteroaryl-acrylonitriles as cytotoxic and antibacterial agents” (Eur J Med Chem, 2008).
# Activity calls are given as the source filed them. No cut-off for these calls is given here.
# How the values were obtained:
# [1] = tested on: HL-60; test: Cell cycle arrest in human HL60 cells assessed as accumulation at G0/G1 and G2/M phases at 0.3 uM after 72 hrs by FACS relative to untreated control
# [2] = tested on: DAN-G; test: Cytotoxicity against human DAN-G cells after 96 hrs by microtiter assay; assay type: functional, cell-based
# Summary of the method: (§1)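 DSMZ cell lines in RPMI 1640 with 10% FCS. DMF stocks diluted 1000-fold into medium. Continuous exposure 96 h at 37 °C, 5% CO2. Adherent cells stained with crystal violet. IC50 (50% growth inhibition vs untreated control) obtained by least-squares fitting of dose–response curves, averaging 2–5 independent determinations.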
# [3] = tested on: RT-4; test: Cytotoxicity against human RT4 cells after 96 hrs by microtiter assay; assay type: functional, cell-based; conditions: RT-4, 96 h
# Summary of the method: as §1
# [4] = tested on: 5637; test: Cytotoxicity against human 5637 cells after 96 hrs by microtiter assay; assay type: functional, cell-based; conditions: Homo sapiens, 5637, 96 h
# Summary of the method: as §1
# [5] = Cytotoxicity against human KYSE520 cells after 96 hrs by microtiter assay; assay type: functional, cell-based; conditions: KYSE-520, 96 h
# Summary of the method: as §1
# [6] = tested on: SISO; test: Cytotoxicity against human SISO cells after 96 hrs by microtiter assay; assay type: functional, cell-based
# Summary of the method: as §1
# [7] = Cytotoxicity against human KYSE70 cells after 96 hrs by microtiter assay; assay type: functional, cell-based; conditions: KYSE-70, 96 h
# Summary of the method: as §1
# [8] = tested on: HL-60; test: Cell cycle arrest in human HL60 cells assessed as accumulation at G2/M phase at 0.15 uM after 72 hrs by FACS relative to untreated control; assay type: functional, cell-based
# Summary of the method: (§2)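 Unsynchronized HL-60 cells treated 24 or 72 h across 0.03–1 µM. Cells fixed in 70% ice-cold ethanol and DNA stained with propidium iodide. Fractions in G0/G1, S and G2/M quantified by flow cytometry and compared with untreated control.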
# [9] = tested on: RT-112; test: Cytotoxicity against human RT112 cells after 96 hrs by microtiter assay; assay type: functional, cell-based; conditions: RT-112, 96 h
# Summary of the method: as §1
# [10] = tested on: HL-60; test: Cell cycle arrest in human HL60 cells assessed as accumulation at G0/G1 and G2/M phases at 0.15 uM after 72 hrs by FACS relative to untreated control
# [11] = tested on: HL-60; test: Cell cycle arrest in human HL60 cells assessed as accumulation at G0/G1 phase at 0.15 uM after 72 hrs by FACS relative to untreated control; assay type: functional, cell-based
# Summary of the method: as §2
# [12] = tested on: KYSE-510; test: Cytotoxicity against human KYSE510 cells after 96 hrs by microtiter assay; assay type: functional, cell-based; conditions: KYSE-510, 96 h
# Summary of the method: as §1
# [13] = Cytotoxicity against human LCLC-103H cells after 96 hrs by microtiter assay; assay type: functional, cell-based
# Summary of the method: as §1
# [14] = tested on: YAPC; test: Cytotoxicity against human YAPC cells after 96 hrs by microtiter assay; assay type: functional, cell-based
# Summary of the method: as §1
# [15] = tested on: HL-60; test: Cell cycle arrest in human HL60 cells assessed as accumulation at G2/M phase at 0.3 uM after 72 hrs by FACS relative to untreated control; assay type: functional, cell-based
# Summary of the method: as §2
# [16] = tested on: HL-60; test: Cell cycle arrest in human HL60 cells assessed as accumulation at G0/G1 phase at 0.3 uM after 72 hrs by FACS relative to untreated control; assay type: functional, cell-based
# Summary of the method: as §2
# [17] = tested on: Staphylococcus aureus; test: Antibacterial activity against Staphylococcus aureus NCTC 4163 after 24 hrs; assay type: functional, organism-based; conditions: NCTC 4163, 24 h
# Summary of the method: (§3)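 Overnight culture diluted in Mueller–Hinton broth to 10^5 CFU/ml. Compounds dissolved in DMSO and diluted twofold in broth over 0.24–62.5 […]. Tubes inoculated and incubated 24 h at 37 °C. MIC taken as the lowest concentration with no visible growth. Clear tubes were subcultured onto Mueller–Hinton agar, and MBC was taken as the minimal concentration killing the organisms after 24 h.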
# [18] = tested on: Staphylococcus epidermidis; test: Antibacterial activity against Staphylococcus epidermis NCTC 14990 after 24 hrs; assay type: functional, organism-based; conditions: NCTC 14990, 24 h
# Summary of the method: as §3
# [19] = tested on: MCF7; test: Cytotoxicity against human MCF7 cells after 96 hrs by microtiter assay; assay type: functional, cell-based; conditions: MCF7, 96 h
# Summary of the method: as §1
# [20] = tested on: Enterococcus hirae; test: Antibacterial activity against Enterococcus hirae NCTC 10541 after 24 hrs; assay type: functional, organism-based; conditions: NCTC 10541, 24 h
# Summary of the method: as §3
# [21] = tested on: A-427; test: Cytotoxicity against human A427 cells after 96 hrs by microtiter assay; assay type: functional, cell-based; conditions: A-427, 96 h
# Summary of the method: as §1
smiles,measurement,setting,value
N#C/C(=C\c1ccc([N+](=O)[O-])s1)c1nc2ccccc2[nH]1,Activity,[1],Active
same,IC50,[2],600 nM
same,IC50,[3],530 nM
same,IC50,[4],190 nM
same,IC50,[5],130 nM
same,IC50,[6],480 nM
same,IC50,[7],190 nM
same,Activity,[8],Active
same,IC50,[9],440 nM
same,Activity,[10],Active
same,Activity,[11],Active
same,IC50,[12],400 nM
same,IC50,[13],210 nM
same,IC50,[14],210 nM
same,Activity,[15],Active
same,Activity,[16],Active
same,MIC,[17],6.4 µM
same,MIC,[18],3.2 µM
same,IC50,[19],260 nM
same,MIC,[20],> 210 µM
same,IC50,[21],150 nM
